Among the data in ChEMBL document CHEMBL1150391, “Pyridinium cationic-dimer antimalarials, unlike chloroquine, act selectively between the schizont stage and the ring stage of Plasmodium falciparum” (Bioorg Med Chem, 2008) are EC50 and Activity values, retold here.

pEC50: −log10 of the molar value. Calls of active or inactive are those of the source. The rule behind the calls is not given here.

One assay concerns FM3A. The assay can be described thus: Cytotoxicity against mouse FM3A cells assessed as inhibition of increase in cell density after 48 hrs. It counts as cell-based. The procedure, abridged:
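Mouse mammary tumor FM3A (subclone F28-7) cells kept in suspension in ES medium with 2% heat-inactivated FBS, seeded at 5 × 10⁴ cells/mL, compounds added in DMSO. 48 h, 37 °C, 5% CO2; cells counted microscopically. Duplicate wells, mean of three experiments; IC50 is the concentration giving 50% inhibition of cell-density increase versus control.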

Assay [1] concerns Plasmodium falciparum. Description: Antimalarial activity as reduced parasitaemia after 72 hrs against chloroquine-sensitive Plasmodium falciparum FCR3 in human erythrocytes by Diff-Quick stain. Type of assay: functional, organism-based. To be noted: FCR3, 72 h. The procedure, abridged: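 FCR-3 grown in type A human RBCs (5% hematocrit stock culture) in RPMI 1640 with HEPES, NaHCO3, gentamicin and 10% heat-inactivated type A human serum. Assay: 0.3% parasitemia, 3% final hematocrit, DMSO compound dilutions; 72 h, 37 °C, 5% CO2/5% O2/90% N2. Parasitemia read from Diff-Quik thin films. Duplicate wells, mean of three experiments; IC50 taken from the growth-inhibition curve.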

For assay [2], the system named is Plasmodium falciparum. The assay can be described thus: Antimalarial activity as synchronized late trophozoites of chloroquine-sensitive Plasmodium falciparum FCR3 in human erythrocytes at 5 uL by Diff-Quick stain. It counts as functional, organism-based. The procedure, abridged:
(§1)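 Cultures synchronized twice with 5% D-sorbitol 40 h apart (>80% rings); stage checked microscopically before dosing. Compound added at ring, middle trophozoite, late trophozoite or schizont stage; 5% erythrocytes, about 1.0% parasitemia, compound in 0.1% DMSO at 100 times the IC50. 48 h, 37 °C; medium and compound renewed at 24 h. Infection ratio counted per at least 2000 erythrocytes in Diff-Quik films every 6 h; duplicate, versus compound-free control.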

Assay [3] relates to Plasmodium falciparum. Description: Antimalarial activity as synchronized schizonts of chloroquine-sensitive Plasmodium falciparum FCR3 in human erythrocytes at 5 uL by Diff-Quick stain. Type of assay: functional, organism-based. The procedure, abridged:
as §1

For assay [4], the system named is Plasmodium falciparum. The assay can be described thus: Antimalarial activity as synchronized middle trophozoites of chloroquine-sensitive Plasmodium falciparum FCR3 in human erythrocytes at 5 uL by Diff-Quick stain. Type of assay: functional, organism-based. Summed up: as §1
Assay [5] has as its system Plasmodium falciparum. The assay can be described thus: Antimalarial activity as synchronized ring-stage of chloroquine-sensitive Plasmodium falciparum FCR3 infected human erythrocytes at 5 uL by Diff-Quick stain. It counts as functional, organism-based. Summed up: as §1

With `O=C(Nc1ccc(F)cc1)c1cc[n+](CCCCCCCCCC[n+]2ccc(C(=O)Nc3ccc(F)cc3)cc2)cc1`, the pEC50 was 4.56 in the assay with FM3A and 7.68 with Plasmodium falciparum [1].
For `CCCCCCNC(=O)c1cc[n+](CCCCCCCCCC[n+]2ccc(C(=O)NCCCCCC)cc2)cc1`, the result in the assay with Plasmodium falciparum [2], with Plasmodium falciparum [4] and with Plasmodium falciparum [5] was inactive. In addition, the pEC50 in the assay with FM3A is 4.98; in the assay on Plasmodium falciparum [1] it was 8.30. In addition, in the assay with Plasmodium falciparum [3], the outcome was Active.
Take `O=C(Nc1ccc(Cl)cc1)c1cc[n+](CCCCCCCCCC[n+]2ccc(C(=O)Nc3ccc(Cl)cc3)cc2)cc1`: the pEC50 in the assay with FM3A was 5.72; with Plasmodium falciparum [1], 8.10.
As for `O=C(Nc1ccc([N+](=O)[O-])cc1)c1cc[n+](CCCCCCCCCC[n+]2ccc(C(=O)Nc3ccc([N+](=O)[O-])cc3)cc2)cc1`, the pEC50 was 5.22 with FM3A and 7.13 in the assay on Plasmodium falciparum [1].
With `O=C(Nc1ccccc1)c1cc[n+](CCCCCCCCCC[n+]2ccc(C(=O)Nc3ccccc3)cc2)cc1`, the outcome in the assay on Plasmodium falciparum [2], in the assay on Plasmodium falciparum [4] and in the assay with Plasmodium falciparum [5] was inactive. Further, the pEC50 was 4.37 with FM3A and 7.54 in the assay with Plasmodium falciparum [1]. In the assay with Plasmodium falciparum [3], the result was Active.
For the molecule `O=C(Nc1ccc(I)cc1)c1cc[n+](CCCCCCCCCC[n+]2ccc(C(=O)Nc3ccc(I)cc3)cc2)cc1`, the pEC50 with FM3A is 5.85; with Plasmodium falciparum [1] it was 7.92.
`CCCCNC(=O)c1cc[n+](CCCCCCCCCCCC[n+]2ccc(C(=O)NCCCC)cc2)cc1`: the negative logarithm of the EC50 (pEC50) is 4.28 with FM3A and 7.00 with Plasmodium falciparum [1].
For `O=C(Nc1ccc(C(F)(F)F)cc1)c1cc[n+](CCCCCCCCCC[n+]2ccc(C(=O)Nc3ccc(C(F)(F)F)cc3)cc2)cc1`, the values for the pEC50 in the assay with FM3A and with Plasmodium falciparum [1] were 5.29 and 7.48, respectively.
Turning to `Cc1ccc(NC(=O)c2cc[n+](CCCCCCCCCC[n+]3ccc(C(=O)Nc4ccc(C)cc4)cc3)cc2)cc1`, the pEC50 is 4.59 with FM3A and 7.41 in the assay on Plasmodium falciparum [1].
With `N#Cc1ccc(NC(=O)c2cc[n+](CCCCCCCCCC[n+]3ccc(C(=O)Nc4ccc(C#N)cc4)cc3)cc2)cc1`, the pEC50 with FM3A was 4.37; in the assay on Plasmodium falciparum [1] it was 7.46.
As for `O=C(Nc1ccc(Br)cc1)c1cc[n+](CCCCCCCCCC[n+]2ccc(C(=O)Nc3ccc(Br)cc3)cc2)cc1`, the pEC50 with FM3A is 5.86; in the assay with Plasmodium falciparum [1] it was 7.82.

The term pEC50 denotes −log10 of the EC50, conventionally taken in molar units.
